Active and inactive are the calls of the source. The rule behind the calls is not given here.
Tests used:
Rhesus monkey = test: Reduction in peripheral lymphocyte count in orally dosed monkey measured after 24 hrs; assay type: ADME, organism-based; conditions: Macaca mulatta
[1] = Ratio of plasma concentration in Sprague-Dawley rat at 14.5 ug/hr/kg dosed as constant infusion to IC50 for reduction in peripheral lymphocyte count in orally dosed rat; assay type: ADME, organism-based; conditions: in vivo, po
Procedure, shortened: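 Male Sprague–Dawley rats received a 48 h constant infusion at 14.5 μg/h/kg, and plasma drug concentration was taken at the 48 h time point. […] The ratio is the 48 h plasma concentration divided by that IC50.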

Mus musculus [2] = test: Reduction in disease severity in C57Bl/6 mouse experimental autoimmune encephalomyelitis model of multiple sclerosis at 3 mg/kg dosed once daily beginning on day 18 and continued to day 37; assay type: functional, organism-based; parameters: dose 3 mg/kg
Procedure, shortened: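 Female C57Bl/6 mice with MOG35–55-induced EAE; once-daily treatment started day 18 after severe disease onset and continued to day 37; vehicle 0.5% methylcellulose; clinical scoring.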

Mus musculus [3] = test: Reduction in lymphocyte infiltration in C57Bl/6 mouse experimental autoimmune encephalomyelitis model of multiple sclerosis at 3 mg/kg dosed once daily beginning on day 18 and continued to day 37 by immunofluorescent staining method; assay type: functional, organism-based; parameters: dose 3 mg/kg
Procedure, shortened: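 Therapeutic EAE in female C57Bl/6 mice, dosing from day 18; spinal cord and brain collected day 37; cerebellum sections immunostained for CD45 and CD3 with DAPI counterstain; inflammatory foci and infiltrating lymphocytes assessed.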

Rattus norvegicus [4] = test: Induction of body weight regain in Lewis rat collagen-induced arthritis model at 1 mg/kg, po qd measured on day 17 (reference value: 160.3 +/- 2.3 g); assay type: functional
Rattus norvegicus [5] = test: Improvement histological parameters of knee and ankles in Lewis rat collagen-induced arthritis model at 1 mg/kg, po qd measured on day 17; assay type: functional, organism-based; parameters: dose 1 mg/kg; conditions: Ankle/Knee
Rattus norvegicus [6] = test: Improvement histological parameters of knee and ankles in Lewis rat collagen-induced arthritis model at 3 mg/kg, po qd measured on day 17; assay type: functional, organism-based; parameters: dose 3 mg/kg
Cytochrome P450 3A4 = Cytochrome P450 3A4 (Homo sapiens, UniProt P08684); test: Inhibition of CYP3A4 (unknown origin); assay type: ADME
Cytochrome P450 3A4, sequence (P08684 whole entry): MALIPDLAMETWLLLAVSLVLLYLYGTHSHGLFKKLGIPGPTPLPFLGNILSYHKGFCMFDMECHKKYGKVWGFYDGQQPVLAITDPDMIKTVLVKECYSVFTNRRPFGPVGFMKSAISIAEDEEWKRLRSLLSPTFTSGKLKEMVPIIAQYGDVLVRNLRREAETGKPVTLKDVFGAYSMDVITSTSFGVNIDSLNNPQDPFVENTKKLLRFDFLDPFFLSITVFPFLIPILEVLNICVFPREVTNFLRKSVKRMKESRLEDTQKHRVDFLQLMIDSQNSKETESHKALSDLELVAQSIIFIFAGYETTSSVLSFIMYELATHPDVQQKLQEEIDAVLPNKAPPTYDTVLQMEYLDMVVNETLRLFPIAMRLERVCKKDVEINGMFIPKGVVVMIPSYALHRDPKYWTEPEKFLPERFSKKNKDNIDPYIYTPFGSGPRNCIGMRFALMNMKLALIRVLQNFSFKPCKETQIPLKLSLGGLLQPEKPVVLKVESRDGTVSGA

Cytochrome P450 2D6 = Cytochrome P450 2D6 (Homo sapiens, UniProt P10635); test: Inhibition of CYP2D6 (unknown origin); assay type: ADME
Cytochrome P450 2D6, sequence (P10635 whole entry): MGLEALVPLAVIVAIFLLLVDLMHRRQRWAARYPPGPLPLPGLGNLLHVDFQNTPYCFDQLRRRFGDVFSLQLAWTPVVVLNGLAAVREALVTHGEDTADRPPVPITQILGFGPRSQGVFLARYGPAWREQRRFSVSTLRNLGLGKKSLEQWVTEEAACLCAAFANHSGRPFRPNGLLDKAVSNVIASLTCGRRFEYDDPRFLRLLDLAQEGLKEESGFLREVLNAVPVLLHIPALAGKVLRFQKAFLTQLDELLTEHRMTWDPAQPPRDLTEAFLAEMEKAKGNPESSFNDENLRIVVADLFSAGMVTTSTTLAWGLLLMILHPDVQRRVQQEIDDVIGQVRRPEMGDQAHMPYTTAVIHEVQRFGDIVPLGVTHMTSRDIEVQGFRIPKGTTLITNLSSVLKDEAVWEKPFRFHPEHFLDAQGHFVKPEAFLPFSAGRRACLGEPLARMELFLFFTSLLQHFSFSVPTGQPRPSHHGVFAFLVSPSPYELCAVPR

Adenosine receptor A3 = Adenosine receptor A3 (Homo sapiens, UniProt P0DMS8); test: Binding affinity to human adenosine A3 receptor
Adenosine receptor A3, sequence (P0DMS8 whole entry): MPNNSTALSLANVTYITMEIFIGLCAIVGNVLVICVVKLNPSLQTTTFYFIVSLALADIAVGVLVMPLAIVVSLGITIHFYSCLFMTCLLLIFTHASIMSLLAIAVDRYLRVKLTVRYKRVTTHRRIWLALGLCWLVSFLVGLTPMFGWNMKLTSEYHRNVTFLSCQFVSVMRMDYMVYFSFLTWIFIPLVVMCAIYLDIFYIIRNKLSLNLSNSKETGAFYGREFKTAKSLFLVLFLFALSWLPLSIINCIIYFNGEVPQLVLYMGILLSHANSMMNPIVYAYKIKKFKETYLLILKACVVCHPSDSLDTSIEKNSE

[7] = Activation of Inward rectifier potassium channel in human atrial myocytes; assay type: cell-based; conditions: Cardiac atrium
Procedure, shortened: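 In vitro activation of the inward-rectifying potassium channel (IKACh) in human atrial myocytes, run alongside S1P as reference agonist; potency expressed as EC50.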

Salmonella typhimurium [8] = test: Genotoxicity in Salmonella typhimurium in presence of rat liver S9 fraction by Ames bacterial reverse mutation assay; assay type: toxicity, organism-based; conditions: salmonella enterica subsp. enterica serovar typhimurium
Salmonella typhimurium [9] = test: Genotoxicity in Salmonella typhimurium in absence of rat liver S9 fraction by Ames bacterial reverse mutation assay; assay type: toxicity, organism-based; conditions: salmonella enterica subsp. enterica serovar typhimurium
[10] = target: Voltage-gated inwardly rectifying potassium channel KCNH2 (Homo sapiens, UniProt Q12809); test: Displacement of [3H]astemizole from human ERG
Voltage-gated inwardly rectifying potassium channel KCNH2, sequence (Q12809 whole entry): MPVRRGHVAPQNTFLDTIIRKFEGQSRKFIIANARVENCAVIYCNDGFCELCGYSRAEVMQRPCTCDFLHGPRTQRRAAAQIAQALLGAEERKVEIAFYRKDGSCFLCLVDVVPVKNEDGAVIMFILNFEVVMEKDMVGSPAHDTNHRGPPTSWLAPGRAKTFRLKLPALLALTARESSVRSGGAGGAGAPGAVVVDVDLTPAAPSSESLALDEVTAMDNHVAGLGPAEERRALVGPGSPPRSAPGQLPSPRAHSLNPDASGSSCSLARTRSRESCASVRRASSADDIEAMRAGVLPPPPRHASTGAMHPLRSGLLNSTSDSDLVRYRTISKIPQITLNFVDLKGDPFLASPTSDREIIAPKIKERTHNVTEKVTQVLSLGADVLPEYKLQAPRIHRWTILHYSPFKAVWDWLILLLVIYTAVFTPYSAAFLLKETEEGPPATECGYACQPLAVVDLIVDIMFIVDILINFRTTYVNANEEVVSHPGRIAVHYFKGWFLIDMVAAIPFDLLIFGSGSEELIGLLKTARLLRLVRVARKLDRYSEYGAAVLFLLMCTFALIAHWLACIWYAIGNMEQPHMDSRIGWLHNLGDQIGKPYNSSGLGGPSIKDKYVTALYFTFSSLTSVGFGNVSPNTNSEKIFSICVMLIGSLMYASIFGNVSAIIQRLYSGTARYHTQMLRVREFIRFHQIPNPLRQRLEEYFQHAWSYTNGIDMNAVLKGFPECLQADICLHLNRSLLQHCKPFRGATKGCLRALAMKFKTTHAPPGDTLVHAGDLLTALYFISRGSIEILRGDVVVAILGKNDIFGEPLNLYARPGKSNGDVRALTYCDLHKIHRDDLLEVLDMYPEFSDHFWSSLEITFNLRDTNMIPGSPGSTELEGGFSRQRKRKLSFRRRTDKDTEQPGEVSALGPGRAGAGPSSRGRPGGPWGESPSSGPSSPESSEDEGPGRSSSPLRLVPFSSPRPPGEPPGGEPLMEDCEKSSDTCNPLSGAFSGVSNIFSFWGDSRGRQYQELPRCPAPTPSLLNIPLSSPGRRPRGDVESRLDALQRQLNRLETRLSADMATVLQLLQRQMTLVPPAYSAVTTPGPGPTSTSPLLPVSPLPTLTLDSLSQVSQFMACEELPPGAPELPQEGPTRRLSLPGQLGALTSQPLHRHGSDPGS
Procedure, shortened: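 hERG interaction assessed by [³H]-astemizole binding displacement.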

Canis familiaris [11] = test: Effect on pulse pressure in telemeterized dog up to 40 mg/kg; assay type: ADME, organism-based, Canis lupus familiaris; parameters: dose 40 mg/kg; conditions: in vivo
Procedure, shortened: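 Telemeterized dogs dosed at levels up to 40 mg/kg; pulse pressure, heart rate, body temperature and ECG parameters monitored.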

Rattus norvegicus [12] = test: Effect on neurobehaviour in Sprague-Dawley rat up to 350 mg/kg; assay type: ADME, organism-based; parameters: dose 350 mg/kg; conditions: in vivo
Procedure, shortened: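 CNS (neurobehavioral) and respiratory safety studies in SD rats, doses up to 350 mg/kg.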

Rattus norvegicus [13] = test: Toxicity in Sprague-Dawley rat assessed as induction of CNS clinical changes at 1000 mg/kg during 14 day repeat dose study; assay type: organism-based, Central nervous system; parameters: dose 1000 mg/kg; conditions: in vivo, 336 h
Procedure, shortened: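 14-day repeat-dose rat toxicity study with dose groups of 30, 100, 300 and 1000 mg/kg; animals monitored for tolerability, mortality and CNS clinical signs.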

Rattus norvegicus [14] = test: Effect on liver function in Sprague-Dawley rat at 30 to 1000 mg/kg; assay type: ADME, organism-based; parameters: dose 30-1000 mg/kg; conditions: in vivo
[15] = target: T1, Sphingosine 1-phosphate receptor 1 (Homo sapiens, UniProt P21453); test: Agonist activity at human S1P1 receptor assessed as cAMP accumulation by HTRF assay; assay type: functional
T1 sequence (P21453 whole entry): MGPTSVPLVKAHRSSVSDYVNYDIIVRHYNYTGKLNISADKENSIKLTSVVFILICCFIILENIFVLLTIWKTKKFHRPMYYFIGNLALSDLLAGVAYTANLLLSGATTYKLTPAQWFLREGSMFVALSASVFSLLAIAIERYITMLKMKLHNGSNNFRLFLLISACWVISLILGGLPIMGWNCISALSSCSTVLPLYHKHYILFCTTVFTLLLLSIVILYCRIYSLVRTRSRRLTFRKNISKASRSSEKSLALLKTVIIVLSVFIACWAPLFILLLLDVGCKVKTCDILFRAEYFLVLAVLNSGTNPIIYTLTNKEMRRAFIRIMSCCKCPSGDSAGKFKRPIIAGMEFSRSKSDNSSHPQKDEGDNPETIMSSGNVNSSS
Procedure, shortened: (§1)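 HTRF cyclase (cAMP) functional assay at S1P1 of each species; EC50 taken as mean of three or more replicates; efficacy given as % agonism relative to S1P.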

[16] = target: T1, Sphingosine 1-phosphate receptor 1; test: Agonist activity at human S1P1 receptor assessed as cAMP accumulation by HTRF assay relative to S1P; assay type: functional; procedure, shortened: as §1
[17] = Half life in rat liver microsomes; assay type: ADME
Procedure, shortened: (§2)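 Stability on incubation with liver microsomes of each species; half-life reported.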

[18] = Half life in human liver microsomes; assay type: ADME; procedure, shortened: as §2
[19] = Oral bioavailability in rat; assay type: ADME, organism-based; conditions: in vivo
[20] = target: T1, Sphingosine 1-phosphate receptor 1; test: Induction of internalization of HA-tagged human S1P1 receptor expressed in CHO cells; assay type: cell-based
Procedure, shortened: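 CHO cells expressing HA-tagged human S1P1; receptor internalization measured, IC50 derived.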

[21] = target: Sphingosine 1-phosphate receptor 1 (Mus musculus) (UniProt O08530); test: Agonist activity at mouse S1P1 receptor assessed as cAMP accumulation by HTRF assay relative to S1P; assay type: functional; procedure, shortened: as §1
Sphingosine 1-phosphate receptor 1 (Mus musculus), sequence (O08530 whole entry): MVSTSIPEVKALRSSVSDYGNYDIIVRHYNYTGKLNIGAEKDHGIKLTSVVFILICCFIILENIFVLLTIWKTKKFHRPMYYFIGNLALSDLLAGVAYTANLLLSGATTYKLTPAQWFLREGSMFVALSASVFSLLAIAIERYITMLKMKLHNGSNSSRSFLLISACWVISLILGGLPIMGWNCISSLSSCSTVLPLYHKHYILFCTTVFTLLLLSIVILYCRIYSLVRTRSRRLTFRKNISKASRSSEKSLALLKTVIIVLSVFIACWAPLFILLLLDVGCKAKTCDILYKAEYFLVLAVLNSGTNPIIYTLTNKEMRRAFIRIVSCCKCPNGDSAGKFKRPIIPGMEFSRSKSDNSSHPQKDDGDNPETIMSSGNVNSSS

[22] = target: Sphingosine-1-phosphate receptor 1 (Canis lupus familiaris) (UniProt W5VNF7); test: Agonist activity at dog S1P1 receptor assessed as cAMP accumulation by HTRF assay relative to S1P; assay type: functional; procedure, shortened: as §1
Sphingosine-1-phosphate receptor 1 (Canis lupus familiaris), sequence (W5VNF7 as listed by the source): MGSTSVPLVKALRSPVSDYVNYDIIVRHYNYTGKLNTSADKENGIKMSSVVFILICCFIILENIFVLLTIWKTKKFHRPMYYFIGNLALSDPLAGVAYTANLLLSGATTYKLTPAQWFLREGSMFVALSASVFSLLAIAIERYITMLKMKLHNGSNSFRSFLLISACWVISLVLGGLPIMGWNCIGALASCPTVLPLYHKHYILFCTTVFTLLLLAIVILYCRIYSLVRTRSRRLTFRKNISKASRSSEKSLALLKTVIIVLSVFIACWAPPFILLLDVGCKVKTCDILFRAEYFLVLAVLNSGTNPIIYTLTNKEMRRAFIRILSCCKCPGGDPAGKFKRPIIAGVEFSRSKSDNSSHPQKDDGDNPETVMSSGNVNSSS

[23] = target: Sphingosine 1-phosphate receptor 2 (Homo sapiens, UniProt O95136); test: Agonist activity at human S1P2 receptor by beta-arrestin recruitment assay
Sphingosine 1-phosphate receptor 2, sequence (O95136 whole entry): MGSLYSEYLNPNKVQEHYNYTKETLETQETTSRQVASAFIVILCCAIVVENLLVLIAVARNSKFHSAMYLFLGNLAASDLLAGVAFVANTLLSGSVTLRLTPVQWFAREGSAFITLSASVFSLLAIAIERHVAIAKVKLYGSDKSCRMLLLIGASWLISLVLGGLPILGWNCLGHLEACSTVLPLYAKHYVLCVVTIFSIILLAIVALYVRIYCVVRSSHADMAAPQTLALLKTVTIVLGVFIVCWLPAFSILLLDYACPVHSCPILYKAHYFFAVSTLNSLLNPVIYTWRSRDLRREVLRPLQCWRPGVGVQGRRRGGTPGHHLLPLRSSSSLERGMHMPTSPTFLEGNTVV

[24] = target: Sphingosine 1-phosphate receptor 3 (Homo sapiens, UniProt Q99500); test: Agonist activity at human S1P3 receptor by beta-arrestin recruitment assay
Sphingosine 1-phosphate receptor 3, sequence (Q99500 whole entry): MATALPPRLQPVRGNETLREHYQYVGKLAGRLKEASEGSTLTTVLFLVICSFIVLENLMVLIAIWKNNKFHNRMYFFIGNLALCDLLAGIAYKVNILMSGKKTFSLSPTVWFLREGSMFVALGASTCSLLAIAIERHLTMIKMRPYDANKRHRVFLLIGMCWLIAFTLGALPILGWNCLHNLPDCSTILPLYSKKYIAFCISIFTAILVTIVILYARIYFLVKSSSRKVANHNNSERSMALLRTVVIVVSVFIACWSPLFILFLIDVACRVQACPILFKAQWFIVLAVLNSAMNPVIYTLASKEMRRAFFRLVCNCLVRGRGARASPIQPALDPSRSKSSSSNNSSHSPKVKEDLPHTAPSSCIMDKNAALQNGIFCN

[25] = target: Sphingosine 1-phosphate receptor 5 (Homo sapiens) (UniProt Q9H228); test: Agonist activity at human S1P5 receptor by beta-arrestin recruitment assay relative to S1P
Sphingosine 1-phosphate receptor 5 (Homo sapiens), sequence (Q9H228 whole entry): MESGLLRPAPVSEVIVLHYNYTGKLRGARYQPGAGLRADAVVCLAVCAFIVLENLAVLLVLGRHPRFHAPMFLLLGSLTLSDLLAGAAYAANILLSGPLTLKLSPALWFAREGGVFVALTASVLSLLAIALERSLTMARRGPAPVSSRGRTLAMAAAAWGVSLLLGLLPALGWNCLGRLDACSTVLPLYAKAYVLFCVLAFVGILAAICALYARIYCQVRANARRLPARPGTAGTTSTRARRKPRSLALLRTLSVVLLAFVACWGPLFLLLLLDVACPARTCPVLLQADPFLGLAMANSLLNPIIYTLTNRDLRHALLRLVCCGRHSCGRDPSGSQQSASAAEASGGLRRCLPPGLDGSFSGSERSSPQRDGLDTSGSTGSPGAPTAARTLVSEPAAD

[26] = Half life in monkey liver microsomes; assay type: ADME, Macaca mulatta; conditions: rhesus monkey; procedure, shortened: as §2
[27] = Systemic clearance in dog at 1 mg/kg, iv; assay type: ADME, organism-based, Canis lupus familiaris; parameters: dose 1 mg/kg, route intravenous; conditions: in vivo
[28] = Systemic clearance in monkey at 1 mg/kg, iv; assay type: ADME, organism-based, Macaca mulatta; parameters: dose 1 mg/kg, route intravenous; conditions: rhesus monkey, in vivo
Mus musculus [29] = test: Systemic clearance in mouse at 1 mg/kg, iv relative to liver blood flow; assay type: ADME, organism-based; parameters: dose 1 mg/kg, route intravenous; conditions: in vivo
Canis familiaris [30] = test: Systemic clearance in dog at 1 mg/kg, iv relative to liver blood flow; assay type: ADME, organism-based, Canis lupus familiaris; parameters: dose 1 mg/kg, route intravenous; conditions: in vivo
[31] = Volume of distribution at steady state in monkey at 1 mg/kg, iv; assay type: ADME, organism-based, Macaca mulatta; parameters: dose 1 mg/kg, route intravenous; conditions: rhesus monkey, in vivo, read-out: Vdss
[32] = Cmax in monkey at 1 mg/kg, iv or 3 mg/kg, po; assay type: ADME, organism-based, Macaca mulatta; conditions: rhesus monkey, in vivo
Procedure, shortened: (§3)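 Preclinical iv/po PK; amorphous free acid dosed orally as a suspension in 0.5% methyl cellulose; clearance and Vss from intravenous administration.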

[33] = Tmax in monkey at 1 mg/kg, iv or 3 mg/kg, po; assay type: ADME, organism-based, Macaca mulatta; conditions: rhesus monkey, in vivo
[34] = AUC (0 to infinity) in mouse at 1 mg/kg, iv or 1 mg/kg, po; assay type: ADME, organism-based; conditions: plasma; procedure, shortened: as §3
[35] = AUC (0 to infinity) in monkey at 1 mg/kg, iv or 3 mg/kg, po; assay type: ADME, organism-based, Macaca mulatta; conditions: rhesus monkey, plasma; procedure, shortened: as §3
[36] = Oral bioavailability in mouse at 1 mg/kg; assay type: ADME, organism-based; conditions: in vivo
[37] = Oral bioavailability in monkey at 3 mg/kg; assay type: ADME, organism-based, Macaca mulatta; conditions: rhesus monkey, in vivo

O=C(O)C[C@H]1CCc2c1[nH]c1ccc(OCc3ccc(C4CCCC4)c(C(F)(F)F)c3)cc21 [ETRASIMOD]
IC50 (Rhesus monkey): 98 nM
Ratio [1]: 2
Activity (Mus musculus [2]): Active
Activity (Mus musculus [3]): Active
Activity (Rattus norvegicus [4]): 178.6 g
Activity (Rattus norvegicus [5]): Active
Activity (Rattus norvegicus [6]): Active
IC50 (Cytochrome P450 3A4): > 50000 nM
IC50 (Cytochrome P450 2D6): > 50000 nM
IC50 (Adenosine receptor A3): 3300 nM
EC50 [7]: 29.9 nM
Activity (Salmonella typhimurium [8]): Non-toxic
Activity (Salmonella typhimurium [9]): Non-toxic
IC50 [10]: > 30000 nM
Activity (Canis familiaris [11]): Non-toxic
Activity (Rattus norvegicus [12]): Non-toxic
Activity (Rattus norvegicus [13]): Toxic
Activity (Rattus norvegicus [14]): Non-toxic
EC50 [15]: 0.04 nM
Emax [16]: 102%
half-life [17]: > 1 h
half-life [18]: > 1 h
bioavailability [19]: 54%
IC50 [20]: 1.88 nM
Emax [21]: 95%
Emax [22]: 87%
EC50 [23]: > 10000 nM
EC50 [24]: > 10000 nM
Emax [25]: 73%
half-life [26]: > 1 h
clearance [27]: 0.23 mL/min/kg
clearance [28]: 0.947 mL/min/kg
CL (Mus musculus [29]): 2%
CL (Canis familiaris [30]): 0.746%
Vd [31]: 0.411 L/kg
Cmax [32]: 2870 ng/mL
Tmax [33]: 3.33 h
AUC(0-inf) [34]: 10300 ng·h/mL
AUC(0-inf) [35]: 23100 ng·h/mL
bioavailability [36]: 100%
bioavailability [37]: 43.8%

Reference: ChEMBL document CHEMBL3352115, “Discovery of APD334: Design of a Clinical Stage Functional Antagonist of the Sphingosine-1-phosphate-1 Receptor” (ACS Med Chem Lett, 2014)
